Assay results taken from article PMC8829947 (ACS Omega, 2022).
≈ marks a conversion by molar mass, not a printed value. Like-named read-outs stand apart in the source and are kept apart here.

Tests used:
[1] = biological target: IMP-7; test: In vitro enzyme inhibition assay, purified recombinant IMP-7; assay type: biochemical; conditions: read-out: IC50 IMP-7 - Zn; Zn2+-depleted (Chelex-100-treated) buffer
In short: (§1)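 Purified recombinant enzyme at 4 nM was preincubated 5–10 min at RT with varying inhibitor concentrations. Buffer was 50 mM HEPES pH 7.5, 0.2% DMSO, 1% PEG 4000, with either 10 μM ZnSO4 or no zinc (Chelex-100-treated, 2 h, filtered). Reactions were started with nitrocefin (30 μM final, A490) or meropenem (50 μM final, A300) and followed 60 s. IC50 came from the linear portion of progress curves. Duplicates.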

[2] = tested on: K. pneumoniae ATCC 33495::pGDP2 (NDM-1); test: Meropenem rescue and MIC, antimicrobial susceptibility test; assay type: cell-based, Klebsiella pneumoniae; conditions: for MIC: Klebsiella pneumoniae; for RC in MHB, K. pneumoniae ATCC 33495::pGDP2 (NDM-1): rescue concentration at meropenem 2 μg/mL
[3] = biological target: NDM-1 (Klebsiella pneumoniae, UniProt C7C422); test: In vitro enzyme inhibition assay, purified recombinant NDM-1; assay type: biochemical
Sequence of NDM-1 (C7C422 29-270, looked up, species assumed): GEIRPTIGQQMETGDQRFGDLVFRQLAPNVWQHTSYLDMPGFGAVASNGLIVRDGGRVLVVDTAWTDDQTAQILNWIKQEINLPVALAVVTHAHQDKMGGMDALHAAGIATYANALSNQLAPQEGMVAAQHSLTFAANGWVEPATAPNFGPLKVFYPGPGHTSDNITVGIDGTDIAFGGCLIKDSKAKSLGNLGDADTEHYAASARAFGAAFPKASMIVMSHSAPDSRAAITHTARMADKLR
In short: as §1

[4] = tested on: E. coli; test: MIC of single agent, antimicrobial susceptibility test; assay type: cell-based; conditions: Escherichia coli
[5] = biological target: VIM-2 (Escherichia coli, UniProt Q5U7L7); test: In vitro enzyme inhibition assay, purified recombinant VIM-2; assay type: biochemical
In short: as §1

[6] = tested on: E. coli expressing blaNDM-1; test: Meropenem rescue concentration, antimicrobial susceptibility test; assay type: cell-based, Escherichia coli; conditions: rescue concentration at meropenem 2 μg/mL, MHB
In short: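 Checkerboard broth microdilution in Mueller–Hinton broth against E. coli carrying the plasmid-borne MBL gene. Meropenem used five 2-fold dilutions and the test compound six 2-fold dilutions, within 0.5–64 μg/mL; the test compound was dissolved in water or 50% methanol. Inoculum was adjusted to OD625 0.08–0.10, then diluted 200-fold. Incubation was 20 h static at 37 °C, read at OD600. RC is the compound concentration restoring susceptibility at meropenem 2 μg/mL. ≥2 replicates.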

[7] = Zn2+ affinity by competition with colorimetric PAR assay; assay type: binding; conditions: read-out: Kd,Zn2; PAR 100 μM, ZnSO4 10 μM, pH 7.5, 3 h at 25 °C
In short: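 The test compound was titrated into Chelex-100-treated 20 mM HEPES, 100 mM NaCl, pH 7.5, containing PAR 100 μM and ZnSO4 10 μM, then incubated 3 h at 25 °C. Zn2+ displacement from PAR was read as the fall in absorbance at 492 nm. Kd was estimated from the known PAR stability constant at pH 7.4.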

[8] = tested on: A. baumannii ATCC 17978::pROTO2 (NDM-1); test: Meropenem rescue and MIC, antimicrobial susceptibility test; assay type: cell-based, Acinetobacter baumannii; conditions: rescue concentration at meropenem 2 μg/mL
[9] = tested on: E. coli BW25113 (WT); test: Cell penetration / intracellular accumulation assay; assay type: cell-based, Escherichia coli; conditions: 50 μM, wild-type E. coli
In short: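 E. coli BW25113 (wild type) cells were incubated with the test compound at 50 μM (reference chelator at 50 or 100 μM) for 10 min at 37 °C. Cells were spun through ice-cold silicone oil (12,000g, 2 min), resuspended in water and lysed by three freeze–thaw cycles. The debris pellet was extracted with MeOH. Pooled extracts were quantified by UPLC–Q-TOF targeted MS/MS against a calibration curve. Biological and technical triplicates.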

[10] = IC50 NDM-1 + Zn, Zn2+-supplemented (10 μM) buffer
[11] = IC50 NDM-1 - Zn, Zn2+-depleted (Chelex-100-treated) buffer

For `CC(C)(S)C(NC[C@H](NC[C@H](N)C(=O)O)C(=O)O)C(=O)O` (stereo in doubt) [Compound 15, (S)-2-(((S)-2-(((S)-2-Amino-2-carboxyethyl)amino)-2-carboxyethyl)amino)-3-mercapto-3-methylbutanoic Acid], the IC50 [1] was over 500 µM, the MIC ([2]; ATCC33495, read-out: MIC of compound (Table 3 footnote c)) was 16 to 32 mg/L and the IC50 [3, 10] was 56.1 ± 2.5 µM. For the same molecule, the IC50 [3, 11] was 98.6 ± 4 µM, the MIC ([4]; read-out: MIC (antimicrobial activity)) was 64 mg/L and the IC50 [5] was 361 ± 29 µM. For the same molecule, the “RC in MHB, NDM-1” value [6] was 32 µg/mL and the Kd [7] was 0.0023 ± 0.0004 µM.
With `N[C@@H](CN[C@@H](CN[C@@H](CC(=O)O)C(=O)O)C(=O)O)CSc1ccccc1` [Compound 4] the IC50 [1] was 32 ± 3.1 µM, the “RC in MHB, K. pneumoniae ATCC 33495::pGDP2 (NDM-1)” value [2] was 8 μg/mL and the IC50 [3, 10] was 12.5 ± 0.8 µM. For the same molecule, the IC50 [3, 11] was 150 ± 16 µM, the “RC in MHB, A. baumannii ATCC 17978::pROTO2 (NDM-1)” value [8] was 8 μg/mL and the “intracellular accumulation increase relative to AMA” value [9] was 1.5 fold. For the same molecule, the IC50 [5] was 246 ± 23 µM, the “RC in MHB, NDM-1” value [6] was 8 µg/mL and the Kd [7] was 0.0004 ± 7e-05 µM.
With `N[C@@H](CN[C@@H](CN[C@@H](CC(=O)O)C(=O)O)C(=O)O)CSc1ccc(O)cc1` [Compound 6, ((S)-2-(((S)-2-Amino-3-((4-hydroxyphenyl)thio)propyl)amino)-2-carboxyethyl)-L-aspartic Acid] the IC50 [1] was over 500 µM, the “RC in MHB, K. pneumoniae ATCC 33495::pGDP2 (NDM-1)” value [2] was 16 μg/mL and the IC50 [3, 10] was 54 ± 4.1 µM. The IC50 [3, 11] was over 500 µM, the “RC in MHB, A. baumannii ATCC 17978::pROTO2 (NDM-1)” value [8] was 8 μg/mL and the “intracellular accumulation increase relative to AMA” value [9] was 4.5 fold. The IC50 [5] was 183 ± 10 µM, the “RC in MHB, NDM-1” value [6] was 8 µg/mL and the Kd [7] was 0.0078 ± 0.0034 µM.
For `C[C@@H](O)[C@H]1C(=O)N2C(C(=O)O)=C(S[C@@H]3CN[C@H](C(=O)N(C)C)C3)[C@H](C)[C@H]12` [meropenem, reference compound], the MIC ([2]; ATCC33495, read-out: Meropenem MIC (Table 3 footnote b)) was 16 to 32 mg/L (≈ 41.7 to 83.4 µM), the MIC ([4]; read-out: MIC of meropenem against resistant E. coli) was 64 mg/L and the intracellular accumulation ([9]; 10 min 37 °C) was 43.9 nmol/10^12 CFU.
